Measured values reported in PMC3706105 (Breast cancer research and treatment, 2012).

Assays:
MAPKAPK = experiment: Immunoblot pT334 MAPKAPK; format: cell-based, human; details: MDA-MB-231, SB203580 exposure
Summary of the method: (§1)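 MDA-MB-231 cells treated with test compound, e.g. 10 ppm for 1–24 h. For P38 inhibition, cells were pretreated 1 h with SB203580, then co-treated 4 h. Lysed in Tris pH 7.5/NP-40/SDS/deoxycholate buffer with phosphatase and protease inhibitors. 20–50 μg protein resolved by 10 or 12% SDS-PAGE, wet-transferred and blocked in 5% BSA/TBS-Tween. Phospho-specific primaries at 1:1000, HRP secondaries at 1:5,000, chemiluminescent detection; band densitometry.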

ATF2 = experiment: Immunoblot pATF2; format: cell-based, human
Summary of the method: as §1

MDA-MB-231 [1] = experiment: Crystal violet growth assay; format: cell-based, human
Summary of the method: (§2)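 Cell seeding in 96-well plates was 1500 cells/well (MDA-MB-231, MDA-MB-436, BJ fibroblasts) or 4000 (MCF-7). Next day, phenol-free DMEM with 10% charcoal-stripped FBS plus test compound at 0.5–10 ppm (1.65–33 μM) or acetone vehicle, for up to 10 days. Plates were fixed and stained 15 min with 0.5% crystal violet/25% methanol, washed, dried, and dye eluted in 0.1 M sodium citrate; absorbance 560 nm, % of vehicle, triplicates ± SD. Day-7 IC50 by linear-regression interpolation.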

ALDH1 = experiment: Aldefluor ALDH1 activity in mammospheres; format: cell-based, human; details: MCF-7 primary mammospheres grown with GR-24; vehicle 6%
MDA-MB-231 [2] = experiment: Cell cycle analysis; format: cell-based, human; details: 48 hours
[3] = tested on: MCF-7 secondary mammospheres; experiment: XTT viability assay on mammospheres; format: cell-based, human; details: 5 days
MCF-7 [4] = experiment: Cell cycle analysis; format: cell-based, human; details: MCF-7, 10ppm, 48 hours
MDA-MB-436 [5] = experiment: Crystal violet growth assay; format: cell-based, human
Summary of the method: as §2

MCF10A [6] = experiment: Cell cycle analysis; format: cell-based; details: 0.5-10ppm, 48 hours
BJ fibroblasts = experiment: Crystal violet growth assay; format: cell-based; details: 0.5 to 10ppm, up to 10 days
Summary of the method: as §2

MDA-MB-231 mammospheres = experiment: Mammosphere formation; format: cell-based, human
Summary of the method: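 Single-cell MDA-MB-231 suspensions grown as mammospheres in serum-free phenol-red-free CnT-27 medium with growth additives on ultralow-attachment 96-well plates. Next day, test compound (ppm) or vehicle (0.6% acetone final) added; medium replenished every 3–4 days. Mammospheres above size threshold counted per well; triplicate wells, mean ± SD, two-tailed paired t-test versus vehicle.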

MCF-7 mammospheres [7] = experiment: Mammosphere formation; format: cell-based, human; details: MCF-7 primary mammospheres
Summary of the method: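 MCF-7 cells trypsinised (0.05% trypsin/EDTA), PBS-washed twice and sieved to single cells. Diluted to 10,000 cells/mL in serum-free phenol-red-free MEBM with 5 μg/ml insulin, 20 ng/ml EGF, 20 ng/ml bFGF, 1× B27 and 0.5 μg/ml hydrocortisone, and plated on ultralow-attachment 96-well plates. Next day, test compound (ppm) or 0.6% acetone final vehicle added; medium replenished every 3–4 days. Spheres over size threshold counted per well at 5×; triplicate wells ± SD, paired t-test.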

MDA-MB-436 [8] = experiment: Cell cycle analysis; format: cell-based, human; details: MDA-MB-436, 10ppm, 48 hours
MCF-7 [9] = experiment: Crystal violet growth assay; format: cell-based, human
Summary of the method: as §2

MCF-7 mammospheres [10] = experiment: Integrity of mature primary mammospheres; format: cell-based, human; details: mature MCF-7 mammospheres; for mammosphere numbers (≥100μM), percentage of vehicle treated control: 5 days of treatment, vehicle control 86.7±6.8
MDA-MB-231 [11] = experiment: XTT viability assay; format: cell-based, human; details: MDA-MB-231, XTT
Summary of the method: (§3)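 Seeding in normal growth medium in 96-well plates: 1500 cells/well for MCF10A, MDA-MB-231 and MDA-MB-436, 4000 for MCF-7. Next day, phenol-free DMEM with 10% charcoal-stripped FBS containing final concentrations of test compound or acetone vehicle, the vehicle matched to the highest dose only. After 3 days, XTT reagent 2–3 h at 37 °C. Absorbance at 450 nm minus 750 nm reference and medium blank, expressed as % of control; IC50 interpolated from sigmoidal dose–response curves.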

P38 MAPK = experiment: Immunoblot pP38; format: cell-based, human; details: densitometry of immunoblot
Summary of the method: as §1

MDA-MB-436 [12] = experiment: XTT viability assay; format: cell-based, human; details: MDA-MB-436, XTT
Summary of the method: as §3

MCF10A [13] = experiment: XTT viability assay; format: cell-based
T47D = experiment: XTT viability assay; format: cell-based, human
MCF-7 [14] = experiment: XTT viability assay; format: cell-based, human; details: MCF-7, XTT
Summary of the method: as §3

MDA-MB-231 cells [15] = experiment: Hoechst33342 nuclear staining; format: cell-based, human; details: MDA-MB-231, 5-10 ppm, 24 hours, Hoechst staining
MDA-MB-231 cells [16] = experiment: XTT viability after timed SL exposure and removal; format: cell-based, human; details: MDA-MB-231, 5ppm and 10ppm, XTT at 24 hours
Summary of the method: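 MDA-MB-231 cells exposed to test compound at 5 or 10 ppm for 2, 4 or 24 h. Medium was then removed, cells washed, and growth medium without compound added. XTT viability read 24 h after treatment start, as % of vehicle controls, mean ± SD; two-tailed paired Student's t-test against vehicle.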

BJ fibroblast = experiment: Cell cycle analysis; format: cell-based; details: 5 ppm, 48 hours

C[S+]([O-])c1ccc(-c2nc(-c3ccncc3)c(-c3ccc(F)cc3)[nH]2)cc1 (stereo not drawn) [SB203580, reference compound]
pT334 MAPKAPK phosphorylation (MAPKAPK): decreased in a dose dependent manner | inhibition of ATF2 phosphorylation following SL treatment (ATF2; MDA-MB-231, 20 μM to 40 μM): did not inhibit ATF2 phosphorylation

CC1=C[C@H](O/C=C2/C(=O)O[C@@H]3c4ccccc4C[C@H]23)OC1=O [GR-24]
IC50 of long-term proliferation (MDA-MB-231 [1]; MDA-MB-231, 7 days): 5.7 ppm | IC50 (MDA-MB-231 [1]; read-out: IC50 of long-term proliferation, MDA-MB-231, 7 days): 18.8 µM | ALDH activity (percentage of ALDH positive cells) (ALDH1): 2% | increase in sub-G1/apoptotic fraction compared to vehicle (MDA-MB-231 [2]; MDA-MB-231, 10ppm): 4.6 fold | mammosphere viability (% of vehicle control) ([3]; 2.5ppm): 68.6%±12.4 | reduction of mammosphere viability ([3]; 5ppm): approximately 80% | mammosphere viability (% of vehicle control) ([3]; 5ppm, control 98.4%± 3.4): 16.4%± 4.6 | change in subG1 fraction (MCF-7 [4]): no change | IC50 of long-term proliferation (MDA-MB-436 [5]; MDA-MB-436, 7 days): 5.2 ppm | IC50 (MDA-MB-436 [5]; read-out: IC50 of long-term proliferation, MDA-MB-436, 7 days): 17.2 µM | change in cell cycle distribution (MCF10A [6]): no change | growth compared to vehicle (BJ fibroblasts): no significant reduction in growth | mammosphere growth (MDA-MB-231 mammospheres; 2.5ppm): severely attenuated | mammosphere formation (MDA-MB-231 mammospheres; 5ppm): completely blocked | mammosphere growth (MCF-7 mammospheres [7]; 0.5ppm): inhibited to a lesser degree | mammosphere formation (MCF-7 mammospheres [7]; 1ppm): severely attenuated | mammosphere formation (MCF-7 mammospheres [7]; 2.5 –5ppm): completely inhibited | increase in sub-G1/apoptotic fraction compared to vehicle (MDA-MB-436 [8]): 3.4 fold | IC50 of long-term proliferation (MCF-7 [9]; MCF-7, 7 days): 5.7 ppm | IC50 (MCF-7 [9]; read-out: IC50 of long-term proliferation, MCF-7, 7 days): 18.8 µM

CC1=CC(O/C=C2/C(=O)c3c(c4cc(-c5scc6c5OCCO6)ccc4n3C)C2C)OC1=O (stereo not drawn) [ST362]
mammosphere numbers (≥100μM), percentage of vehicle treated control (MCF-7 mammospheres [10]; 2.5ppm): 6±1.7% | mammosphere morphology (MCF-7 mammospheres [10]; 5 and 2.5ppm, after 48 hours): looser morphology and appeared to be dissociating | mammosphere numbers (≥100μM), percentage of vehicle treated control (MCF-7 mammospheres [10]; 5ppm): 8.3±3.5% | IC50 (ppm) at 72hours (MDA-MB-231 [11]): 2.9 ppm | increase in pP38 levels compared to vehicle (P38 MAPK; MDA-MB-231, 4 hours): 5 fold | increase in pP38 levels compared to vehicle (P38 MAPK; MDA-MB-231, 8 hours): 13 fold | SubG1/poptosis (MDA-MB-231 [2]; MDA-MB-231, 5 ppm, vehicle 0.41): 4.17 | Cell Cycle Distribution (%) S (MDA-MB-231 [2]; MDA-MB-231, 5 ppm, vehicle 13.02): 11.90% | Cell Cycle Distribution (%) G2 (MDA-MB-231 [2]; MDA-MB-231, 5 ppm, vehicle 24.08): 37.93% | Cell Cycle Distribution (%) G1 (MDA-MB-231 [2]; MDA-MB-231, 5 ppm, vehicle 60.43): 42.17% | IC50 (ppm) at 72hours (MDA-MB-436 [12]): 5.9 ppm | IC50 (ppm) at 72hours (MCF10A [13]): >15 ppm | reduction in viability (MCF10A [13]; between day 10 and 14 (so in the source)): 20% | IC50 (ppm) at 72hours (T47D): 8.6 ppm | IC50 (ppm) at 72hours (MCF-7 [14]): 8.1 ppm | nuclear changes indicative of apoptosis (MDA-MB-231 cells [15]): increased nuclear condensation and fragmentation | cell viability after 2 hours exposure (MDA-MB-231 cells [16]; SL removed): No changes in cell viability | cell viability after 4 hours exposure (MDA-MB-231 cells [16]; SL removed, p<0.01): significant decrease in viability | cell viability after continual exposure (24h) compared to 4 hours exposure (MDA-MB-231 cells [16]; p<0.001): greater reduction in cell viability | SubG1/poptosis (BJ fibroblast; vehicle 0.21): 0.72 | Cell Cycle Distribution (%) S (BJ fibroblast; vehicle 2.510): 1.580% | Cell Cycle Distribution (%) G2 (BJ fibroblast; vehicle 10.17): 12.86% | Cell Cycle Distribution (%) G1 (BJ fibroblast; vehicle 84.25): 83.42% | mammosphere formation (MCF-7 mammospheres [7]; 1ppm): significantly inhibited mammosphere formation | mammosphere growth (MCF-7 mammospheres [7]; 2.5ppm, 7 days): able to block mammosphere growth | phosphorylation of ATF2 (ATF2; MDA-MB-231, immunoblot, SL treatment 4-8 hours): induced
